CHOP inh – blocks CHOP induction under ER stress; CHO-K1 CHOP-promoter luciferase, tunicamycin-induced, 15-18 h; inhibition, % at 10 µM; 220,000 compounds, 3.8% hits;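 active means compounds that reduced the stress-induced luciferase reporter signal by more than about 70% of percent inhibition, limit read from the data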;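 further: 0% = tunicamycin plus vehicle and 100% = wells without tunicamycin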
UPR XBP1 act – activators of adaptive arm of unfolded protein response (XBP1). CHO-XBP1 luciferase reporter, IRE1-XBP1 UPR activation, luminescence; percent of tunicamycin response, DMSO as zero. 330,000 compounds, 0.33% hits. activation, % at 20 µM;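 active means versus positive control, 20 µM dose yields 30% or more activation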;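 further: 100% = tunicamycin at 10 µg/mL and 0% = DMSO only wells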
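Test system: CHO-XBP1 luciferase reporter cells | Buffer or medium: Serum-containing F12 medium, 10% FBS | Schedule: 6 h compound exposure at 37 °C, 5% CO2 | Detection: Steady-Glo luciferase glow luminescence, 10 min after reagent addition | Read-out basis: Activation, % of tunicamycin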
Bfl-1 A1 inh – inhibitors of the anti-apoptotic protein A1, read as caspase activation. MEF A1-2A-BIM cells, Caspase-Glo 3/7 luminescence, 3 h; percent of clofoctol response, vehicle zero. caspase activation, % (no concentration beside the values). 330,000 compounds, 0.066% hits;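 active means over half of replicate activation scores above 10%, or exactly half above 10 with the replicate mean above 10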
UPR CHOP act – apoptotic UPR (CHOP) activation; CHO-CHOP luciferase reporter, luminescence; percent of tunicamycin response over DMSO baseline; activation, % at 10 µM; 330,000 compounds, 0.34% hits; AID 449763;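 active means at 10 µM dose, activation of 40% or more, normalized to positive control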;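 further: 100% = tunicamycin at 10 µg/mL and 0% = DMSO alone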
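Assay system: CHO cells with stable CHOP pathway luciferase reporter; Buffer or medium: F12 plus 10% serum; Times: 16-18 h cell attachment, then 6 h compound exposure, 37 °C; Signal: luciferase luminescence; Read-out basis: percent activation relative to tunicamycin control; Control set: tunicamycin high control, DMSO low control.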
The depositor's hits bear a star; nt = no result given. This is one part of a sample in which hits are shown more often than they occur.

SMILES | CHOP inh | UPR XBP1 act | Bfl-1 A1 inh | UPR CHOP act
O=C(N/N=C/c1ccc([N+](=O)[O-])s1)c1ccncc1 | -27.8 | 3.0 | -0.2 | -0.2
COC(=O)C1=C(C)N(C)C(C)=C(C(=O)OC)C1c1ccc(Cl)cc1 | 72.5* | -1.6 | 1.9 | -1.3
Cc1ccc2[nH]c(=O)c(N3CCOCC3)c(-c3ccccc3)c2c1 | 76.3* | -1.6 | 0.1 | 0.1
COc1ccc(NC(=O)c2ccccc2N2C(=O)C3C4C=CC(C5CC45)C3C2=O)c(OC)c1 (stereo not given) | nt | -3.2 | 0.3 | 4.4
C1CCC(C(CC2CCCCN2)C2CCCCC2)CC1 (stereo not given) | 99.2* | 11.1 | 1.3 | 8.2
O=C(CSC1=NNC(c2ccccn2)S1)Nc1ccc(C(F)(F)F)cc1 (stereo not given) | 73.4* | 6.5 | -0.2 | 28.8
CC1CCN(c2nc3c(c(=O)n(C)c(=O)n3C)n2CCSc2nc3ccccc3s2)CC1 | 76.1* | 4.3 | 2.4 | 4.6
C=CCNC(=S)N/N=C/c1ccc(OCc2ccccc2Cl)cc1 | 92.3* | -3.7 | 0.4 | 0.1
Cc1cc(NC(c2ccc(Cl)cc2)c2ccc3cccnc3c2O)no1 (stereo not given) | 80.4* | 1.2 | -1.3 | 7.9
COc1ccc(/C=N/n2c(-c3ccco3)nc3ccccc3c2=O)cc1 | 80.0* | 2.1 | -0.4 | 2.6
CCOCCCNC(=O)c1cn(CC)c2ccc(S(=O)(=O)N3CCC(C)CC3)cc2c1=O | nt | -7.4 | 1.3 | -0.2
Clc1ccc(-c2nnc(CSc3nnc(-c4cccs4)o3)o2)cc1 | 70.4* | -2.3 | 0.8 | 3.2
CCCCNC(=S)N(C)/N=C/c1c(C)[nH]c2ccccc12 | 72.4* | -0.6 | -0.4 | 2.8
C/C(=N\NC(=O)c1cccc(S(=O)(=O)N2CCOCC2)c1)c1ccc(C)cc1 | nt | -0.6 | 0.1 | 2.1
Cc1ccccc1OCC(O)CN1CCN(c2ccc(Cl)cc2)CC1 (stereo not given) | 82.0* | -1.5 | -1.4 | 0.7
CCN1CCN(c2ncnc3c2cnn3-c2ccc(C)cc2C)CC1 | -10.0 | 0.9 | -0.3 | -3.0
CCOc1ccc(-c2nc(CSCC(=O)NC3CCCc4ccccc43)c(C)o2)cc1 (stereo not given) | 86.8* | 1.8 | -0.5 | 1.5
CCOc1ccc(Cn2nnc(C(=O)Nc3cc(C)cc(C)c3)c2N)cc1 | 75.1* | 0.1 | 0.3 | 0.5
COC(=S)N/C(=N\S(=O)(=O)c1ccc(Cl)cc1)c1ccccc1 | nt | -1.8 | -2.4 | 2.0
CCc1ccc(N(C(=O)c2snc(C(N)=O)c2N)C(C(=O)NCCC(C)C)c2c[nH]c3ccccc23)cc1 (stereo not given) | 86.5* | -2.9 | -0.2 | 10.2
O=c1cc(N=Nc2ccc(Cl)cc2)[nH]c(=O)[nH]1 | 105.2* | nt | -0.6 | nt
CCNC(=S)N(CCO)Cc1cc2cc3c(cc2[nH]c1=O)OCO3 | nt | -0.2 | -0.6 | -0.1
Cc1cc(C(=O)NNC(=O)Cc2ccc(Cl)c(Cl)c2)c(C)o1 | nt | -0.6 | nt | 0.2
CC(C)(C)c1cc(S(=O)(=O)CCc2ccncc2)cc(C(C)(C)C)c1F | nt | 1.8 | 0.4 | 0.1
O=C1c2cccc3cccc(c23)C(=O)N1c1ccc(O)cc1 | nt | -0.5 | 0.7 | 2.4
SMILES | CHOP inh | UPR XBP1 act | Bfl-1 A1 inh | UPR CHOP act
COCCN=c1scc(-c2ccco2)n1/N=C/c1ccc(O)c(O)c1O | -80.0 | 6.2 | 0.4 | 22.6
CCOC(=O)C(=Cc1ccc(Br)cc1)C(=O)OCC | 105.3* | nt | 1.9 | nt
CCN1C(=O)C(CC(=O)Nc2ccc(F)cc2)N(CCc2ccc(OC)cc2)C1=S (stereo not given) | 93.2* | -2.0 | 0.5 | -1.1
CSc1ccc(C(=O)C2CCCN(C(=O)CN3CCOC3=O)C2)cc1 (stereo not given) | nt | -1.5 | 2.0 | 1.2
O=C1C=C(c2cccc(Cl)c2O)C[C@@H](c2ccc(Cl)cc2)C1 | nt | -1.9 | -0.3 | 0.7
CCOC(=O)/C(C#N)=C/c1ccc(-c2ccsc2C(=O)OC)o1 | 74.1* | 2.8 | 0.2 | 4.9
CCN1CCc2c(sc(NC(=O)Nc3ccc(Cl)c(Cl)c3)c2C(N)=O)C1 | 70.3* | nt | -0.9 | nt
O=C(CSc1nc2ccccc2c(=O)n1CCCO)Nc1ccc2c(c1)OCCO2 | nt | 4.1 | nt | 1.3
Cc1n[nH]c(=S)n1/N=C/c1ccc(OCc2ccc(Cl)cc2Cl)cc1 | 28.5 | 1.9 | -0.4 | 5.0
COc1ccc(N(CC(=O)N/N=C/c2cccnc2)S(=O)(=O)c2ccc(C)cc2)cc1OC | nt | 0.2 | 0.9 | 0.9
O=C(CSc1nnc(-c2ccc(Br)cc2)o1)Nc1cccc2ccccc12 | 70.2* | 0.6 | 0.5 | -1.1

Screens deposited in PubChem BioAssay by several laboratories.
